The source of these data is ChEMBL document CHEMBL3045213, “Antifungal activity of thiophenes from Echinops ritro” (J Agric Food Chem, 2006).

One may read the IC50 as the midpoint of a concentration-inhibition curve. Low readings indicate greater potency in that assay, high ones weaker potency in that assay.

Active and inactive are the calls of the source. The calls are words filed in the database; no cut-off is given here.

The subject of experiment [1] is Colletotrichum gloeosporioides. Put plainly: Growth inhibition of Colletotrichum gloeosporioides at 0.3 to 30 uM after 48 hr by 96-well microtiter based microdilution method. In kind it is functional, organism-based. A digest of the protocol: (§1)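 Conidia from 7-10-day-old PDA cultures adjusted photometrically (%T at 625 nm) to 1.0 × 10^6 conidia/mL. Compounds dissolved in 95% ethanol at 12 mM (stock) and diluted 1:4 with MOPS-buffered RPMI. Final concentrations were 0.3, 3.0, 30.0 µM in 96-well plates. Incubated at 24 °C with a 12-h photoperiod. Growth was read as absorbance at 620 nm at 48 h. Percent inhibition was pooled from two experiments replicated in time. Controls were broth+inoculum and solvent+broth wells.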

Experiment [2] has as its system Fusarium oxysporum. Kind of experiment: Growth inhibition of Fusarium oxysporum at 0.3 to 30 uM after 48 hr by 96-well microtiter based microdilution method. In kind it is functional, organism-based. A digest of the protocol:
as §1
On the technique in general: Broth dilution looks for growth in wells or tubes with falling amounts of substance.

The test system of experiment [3] is Colletotrichum gloeosporioides. Kind of experiment: Growth inhibition of Colletotrichum gloeosporioides at 30 uM after 48 hr by 96-well microtiter based microdilution method. Format: functional. To be noted: read-out: GI. The essentials: as §1
For experiment [4], the system named is Fusarium oxysporum. Put plainly: Growth inhibition of Fusarium oxysporum at 30 uM after 48 hr by 96-well microtiter based microdilution method. The following applies: read-out: GI. In kind it is functional. A digest of the protocol: as §1
Experiment [5] relates to Phomopsis viticola. Kind of experiment: Antifungal activity against Phomopsis viticola after 48 hr by 96-well microtiter based microdilution method.
The test system of experiment [6] is Fusarium oxysporum. Put plainly: Antifungal activity against Fusarium oxysporum after 48 hr by 96-well microtiter based microdilution method. Format: functional, organism-based. A digest of the protocol: (§2)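 Conidia from 7–10-day PDA cultures (24 °C, 12-h photoperiod) were counted photometrically from %T at 625 nm. Compounds were taken from 12 mM stocks in 95% ethanol, diluted 1:4 in MOPS-buffered RPMI, and tested at six final concentrations (1.55–50.0 µM) with incubation under the same growth conditions.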

Experiment [7] deals with Colletotrichum fragariae. Kind of experiment: Antifungal activity against Colletotrichum fragariae after 72 hr by 96-well microtiter based microdilution method. Format: functional, organism-based. The essentials:
as §2

The test system of experiment [8] is Colletotrichum fragariae. Kind of experiment: Antifungal activity against Colletotrichum fragariae after 48 hr by 96-well microtiter based microdilution method. Format: functional, organism-based. A digest of the protocol:
as §2

Experiment [9] has as its system Colletotrichum gloeosporioides. Put plainly: Antifungal activity against Colletotrichum gloeosporioides after 72 hr by 96-well microtiter based microdilution method. Format: functional, organism-based. A digest of the protocol: as §2
The test system of experiment [10] is Botrytis cinerea. Put plainly: Antifungal activity against Botryotinia fuckeliana after 72 hr by 96-well microtiter based microdilution method. In kind it is functional, organism-based. The essentials: as §2
Experiment [11] has as its system Fusarium oxysporum. Kind of experiment: Antifungal activity against Fusarium oxysporum after 72 hr by 96-well microtiter based microdilution method. In kind it is functional, organism-based. A digest of the protocol: as §2
Experiment [12] concerns Colletotrichum gloeosporioides. Kind of experiment: Antifungal activity against Colletotrichum gloeosporioides after 48 hr by 96-well microtiter based microdilution method. Format: functional, organism-based. The essentials:
as §2

In experiment [13] the test system is Phomopsis obscurans. Kind of experiment: Antifungal activity against Phomopsis obscurans after 72 hr by 96-well microtiter based microdilution method. Format: functional, organism-based. The following applies: Paraphomopsis obscurans. The essentials:
as §2

The subject of experiment [14] is Phomopsis viticola. Put plainly: Antifungal activity against Phomopsis viticola after 72 hr by 96-well microtiter based microdilution method.
In experiment [15] the test system is Phomopsis obscurans. Put plainly: Antifungal activity against Phomopsis obscurans after 48 hr by 96-well microtiter based microdilution method. To be noted: Paraphomopsis obscurans. Format: functional, organism-based. The essentials: as §2
In experiment [16] the test system is Botrytis cinerea. Kind of experiment: Antifungal activity against Botryotinia fuckeliana after 48 hr by 96-well microtiter based microdilution method. Format: functional, organism-based. The essentials:
as §2

Experiment [17] deals with Colletotrichum acutatum. Put plainly: Antifungal activity against Colletotrichum acutatum after 72 hr by 96-well microtiter based microdilution method. Format: functional, organism-based. A digest of the protocol: as §2
Experiment [18] relates to Colletotrichum acutatum. Put plainly: Antifungal activity against Colletotrichum acutatum after 48 hr by 96-well microtiter based microdilution method. Format: functional, organism-based. A digest of the protocol:
as §2

Experiment [19] deals with Colletotrichum gloeosporioides. Kind of experiment: Growth inhibition of Colletotrichum gloeosporioides at 3 uM after 48 hr by 96-well microtiter based microdilution method. The following applies: read-out: GI. Format: functional. The essentials: (§3)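 Three-point broth microdilution used final concentrations of 0.3, 3.0 and 30.0 µM, diluted from 12 mM ethanol stocks into MOPS-buffered RPMI. Conidial inoculum was counted photometrically at 625 nm and incubated at 24 °C with a 12-h photoperiod. A620 was read at 48 h and converted to percent growth inhibition. Controls were inoculated broth wells and solvent wells without inoculum.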

Experiment [20] deals with Fusarium oxysporum. Kind of experiment: Growth inhibition of Fusarium oxysporum at 3 uM after 48 hr by 96-well microtiter based microdilution method. In kind it is functional. The following applies: read-out: GI. A digest of the protocol: (§4)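 F. oxysporum conidia (photometric count, %T 625 nm) were tested in MOPS-buffered RPMI broth microdilution at final concentrations of 0.3, 3.0 and 30.0 µM, diluted from 12 mM ethanol stocks. Plates were incubated at 24 °C with a 12-h photoperiod, and A620 was read at 48 h. Mean percent growth inhibition was pooled from two experiments replicated in time.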

For experiment [21], the system named is Fusarium oxysporum. Put plainly: Growth inhibition of Fusarium oxysporum at 0.3 uM after 48 hr by 96-well microtiter based microdilution method. The following applies: read-out: GI. Format: functional. The essentials:
as §4

Experiment [22] relates to Colletotrichum fragariae. Put plainly: Growth inhibition of Colletotrichum fragariae at 3 uM after 48 hr by 96-well microtiter based microdilution method. Format: functional, organism-based. A digest of the protocol: as §3
Experiment [23] relates to Colletotrichum acutatum. Put plainly: Growth inhibition of Colletotrichum acutatum at 3 uM after 48 hr by 96-well microtiter based microdilution method. In kind it is functional, organism-based. A digest of the protocol: as §3

On to `OCCC#Cc1ccc(-c2cccs2)s1`, for which the “growth inhibition (GI)” value (in [1]; in the experiment with Fusarium oxysporum [2]) was “Active” each time.

As for `CC(=O)OCC(C#Cc1ccc(-c2cccs2)s1)OC(C)=O` (stereo not given), the “growth inhibition (GI)” value (in [1]; in the experiment with Fusarium oxysporum [2]) was “inactive” throughout.

`CC(C)CC(=O)OCCC#Cc1ccc(-c2cccs2)s1`: the “growth inhibition (GI)” value (in experiment [1]; in the experiment on Fusarium oxysporum [2]) was “inactive” each time.

On to `CC#CC#Cc1ccc(C#CC(Cl)COC(C)=O)s1` (stereo not given), for which the inhibition of growth at 30 µM in [3] stood at 81%; with Fusarium oxysporum [4] it was 82%. Also, the “growth inhibition (GI)” value (in experiment [1]; with Fusarium oxysporum [2]) was “Active” in each case.

In the case of `C=CC#Cc1ccc(-c2cccs2)s1`, the IC50 with Phomopsis viticola [5] is 19.5 µM; with Fusarium oxysporum [6], greater than 50 µM; with Colletotrichum fragariae [7], 46 µM; in the experiment with Colletotrichum fragariae [8] it was 28 µM; in [9], 10.2 µM; with Botrytis cinerea [10], greater than 50 µM. In addition, the IC50 is greater than 50 µM in the experiment on Fusarium oxysporum [11]; 4.2 µM in experiment [12]; greater than 50 µM with Phomopsis obscurans [13]; 22 µM in the experiment on Phomopsis viticola [14]; greater than 50 µM with Phomopsis obscurans [15]; greater than 50 µM in the experiment with Botrytis cinerea [16]. For the same molecule, the IC50 with Colletotrichum acutatum [17] was 28.5 µM; with Colletotrichum acutatum [18], 7.6 µM. In addition, the inhibition of growth at 30 µM (in experiment [3]; in the experiment on Fusarium oxysporum [4]) was 96% in each case. Moreover, the “growth inhibition (GI)” value (in experiment [1]; in the experiment with Fusarium oxysporum [2]) was “Active” in each case.

As to `C(#C[C@@H]1CC[C@@H]1C#Cc1ccc(-c2cccs2)s1)c1ccc(-c2cccs2)s1`, the “growth inhibition (GI)” value (in experiment [1]; with Fusarium oxysporum [2]) was “inactive” each time.

`C(#C[C@@H]1CC[C@H]1C#Cc1ccc(-c2cccs2)s1)c1ccc(-c2cccs2)s1`: the “growth inhibition (GI)” value (in [1]; with Fusarium oxysporum [2]) was “inactive” each time.

As for `CC#CC#Cc1ccc(C#CCCO)s1`, the IC50 was less than 1.6 µM in the experiment on Phomopsis viticola [5]; 9.5 µM in the experiment with Fusarium oxysporum [6]; 12.5 µM in the experiment on Colletotrichum fragariae [7]; 4.4 µM in the experiment on Colletotrichum fragariae [8]; 6 µM in experiment [9]; 41 µM in the experiment on Botrytis cinerea [10]. The half-inhibitory concentration (IC50) came to 20 µM with Fusarium oxysporum [11]; 2.6 µM in experiment [12]; 13.5 µM with Phomopsis obscurans [13]; 4 µM in the experiment on Phomopsis viticola [14]; 2.9 µM in the experiment with Phomopsis obscurans [15]; 29.4 µM with Botrytis cinerea [16]. The IC50 was found to be 19.2 µM in the experiment with Colletotrichum acutatum [17] and 3.5 µM with Colletotrichum acutatum [18]. Besides, the inhibition of growth at 30 µM (in experiment [3]; in the experiment with Fusarium oxysporum [4]) was 100% each time. Also, the “growth inhibition (GI)” value (in experiment [1]; in the experiment on Fusarium oxysporum [2]) was “Active” each time.

In the case of `O=C1C2CC=CCC2C(=O)N1SC(Cl)(Cl)Cl` (stereo not given) [CAPTAN], the IC50 with Phomopsis viticola [5] was 18 µM; with Fusarium oxysporum [6], 2.2 µM; in the experiment with Colletotrichum fragariae [7] it was 2.1 µM; in the experiment on Colletotrichum fragariae [8], less than 1.6 µM; in experiment [9] it was less than 1.6 µM; in the experiment with Botrytis cinerea [10] it was less than 1.6 µM. In addition, the IC50 with Fusarium oxysporum [11] is 5.8 µM; in experiment [12], less than 1.6 µM; in the experiment on Phomopsis obscurans [13], 3.9 µM; with Phomopsis viticola [14] it was 20 µM; in the experiment with Phomopsis obscurans [15] it was 2.4 µM; in the experiment on Botrytis cinerea [16] it was less than 1.6 µM. The half-inhibitory concentration (IC50) is 2.1 µM in the experiment with Colletotrichum acutatum [17] and less than 1.6 µM in the experiment with Colletotrichum acutatum [18].

Consider `c1csc(-c2ccc(-c3cccs3)s2)c1` [ALPHA-TERTHIENYL], for which the IC50 in the experiment on Phomopsis viticola [5] is less than 6.3 µM; in the experiment with Fusarium oxysporum [6] it was 5 µM; in the experiment with Colletotrichum fragariae [7], 9 µM; with Colletotrichum fragariae [8], 4.9 µM; in experiment [9] it was less than 1.6 µM; in the experiment with Botrytis cinerea [10], greater than 50 µM. The concentration for half-maximal inhibition (IC50) was greater than 50 µM with Fusarium oxysporum [11]; less than 1.6 µM in [12]; 9.6 µM in the experiment with Phomopsis obscurans [13]; less than 6.3 µM in the experiment with Phomopsis viticola [14]; 7.2 µM with Phomopsis obscurans [15]; greater than 50 µM in the experiment with Botrytis cinerea [16]. The 50% inhibitory concentration (IC50) turned out to be 5.3 µM with Colletotrichum acutatum [17] and 3 µM in the experiment with Colletotrichum acutatum [18]. The inhibition of growth at 3 µM (in [19]; with Fusarium oxysporum [20]) was 98% throughout. The “growth inhibition (GI)” value (in experiment [1]; in the experiment on Fusarium oxysporum [2]; in the experiment on Colletotrichum fragariae [22]; in the experiment with Colletotrichum acutatum [23]) was “Active” throughout. Also, the inhibition of growth at 0.3 µM in the experiment with Fusarium oxysporum [21] turned out to be 25%.
